ChEMBL document CHEMBL4699593, “Identification of 2,4-Disubstituted Imidazopyridines as Hemozoin Formation Inhibitors with Fast-Killing Kinetics and In Vivo Efficacy in the Plasmodium falciparum NSG Mouse Model” (J Med Chem, 2020)
Values after ≈ are worked out from the molar mass of the structure shown.

Columns and labels:
[1] = Aqueous solubility of compound in phosphate buffer saline at pH 6.5 incubated for 20 hrs under shaking condition by shake-flask method based HPLC-DAD analysis; assay type: physicochemical; details: phosphate buffered saline
Method in brief: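 Equilibrium aqueous solubility was measured at pH 6.5 using a miniaturized shake-flask method.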

Plasmodium falciparum [2] = assay: Antiplasmodial activity against multidrug-resistant asexual blood stage Plasmodium falciparum K1 strain assessed as reduction in parasite growth after 72 hrs by NBT reagent based LDH assay; assay type: functional, organism-based; details: K1, 72 h
Method in brief: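 Asexual blood-stage K1 (multidrug-resistant) parasites were read out by the parasite lactate dehydrogenase (pLDH) assay. […] Most individual values varied less than 2× (maximum 3×).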

CHO = assay: Cytotoxicity against CHO cells assessed as reduction in cell viability by MTT assay; assay type: cell-based, Cricetulus griseus; details: chinese hamster
Method in brief: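 Cytotoxicity was measured in Chinese hamster ovary (CHO) cells and reported as CC50. The selectivity index is CC50 divided by NF54 IC50.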

[3] = Terminal half life in Balb/C mouse at 10 mg/kg, po by LC-MS/MS analysis; assay type: ADME, organism-based; details: in vivo, read-out: beta t1/2 (converted)
Method in brief: (§1)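 Healthy Balb/c mice were given the compound i.v. or orally. Parameters come from non-compartmental analysis: AUC from 0 h to t_last, blood clearance, volume at steady state, terminal half-life, Tmax. Oral bioavailability F is derived from the i.v. and p.o. data.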

[4] = Tmax in Balb/C mouse at 10 mg/kg, po by LC-MS/MS analysis; assay type: ADME, organism-based; details: in vivo; method in brief: as §1
[5] = AUC (0 to t) in Balb/C mouse at 10 mg/kg, po by LC-MS/MS analysis; assay type: ADME, organism-based; design: dose 10 mg/kg; details: in vivo
Method in brief: (§2)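 Healthy Balb/c mice dosed i.v. or orally. Parameters come from non-compartmental analysis of compound concentration over time. […] Clearance is blood clearance (CL_b).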

[6] = Terminal half life in Balb/C mouse at 2 mg/kg, iv by LC-MS/MS analysis; assay type: ADME, organism-based; details: in vivo, read-out: beta t1/2 (converted); method in brief: as §1
[7] = Volume of distribution at steady state in Balb/C mouse at 2 mg/kg, iv by LC-MS/MS analysis; assay type: ADME, organism-based; details: in vivo, read-out: Vdss; method in brief: as §1
[8] = Cmax in Balb/C mouse at 2 mg/kg, iv by LC-MS/MS analysis; assay type: ADME, organism-based; design: route intravenous, dose 2 mg/kg; details: in vivo; method in brief: as §2
[9] = Clearance in Balb/C mouse blood at 2 mg/kg, iv by LC-MS/MS analysis; assay type: ADME, organism-based; details: whole blood; method in brief: as §2
[10] = Ratio of unbound average drug concentration in Balb/c mouse at 10 mg/kg, po measured at 24 hrs to IC50 for antiplasmodial activity against multidrug-sensitive Plasmodium falciparum NF54 asexual blood stage assessed as reduction in parasite growth after 72 hrs by LDH assay; assay type: organism-based; details: in vivo
Plasmodium falciparum [11] = assay: Antiplasmodial activity against multidrug-sensitive asexual blood stage Plasmodium falciparum NF54 strain assessed as reduction in parasite growth after 72 hrs by NBT reagent based LDH assay; assay type: functional, organism-based; details: NF54, 72 h
[12] = AUC (0 to t) in Balb/C mouse at 2 mg/kg, iv by LC-MS/MS analysis; assay type: ADME, organism-based; design: dose 2 mg/kg; details: in vivo; method in brief: as §2
[13] = Oral bioavailability in Balb/C mouse at 10 mg/kg by LC-MS/MS analysis; assay type: ADME, organism-based; details: in vivo; method in brief: as §1
[14] = Cmax in Balb/C mouse at 10 mg/kg, po by LC-MS/MS analysis; assay type: ADME, organism-based; design: route oral, dose 10 mg/kg; details: in vivo; method in brief: as §2

CN1CCN(CC2CCN(c3cncc4[nH]c(-c5cc(F)cc(F)c5)nc34)CC2)CC1
solubility thermodynamic at 20 h [1]: 125 µM (≈ 53.3 µg/mL) | IC50 (Plasmodium falciparum [2]): 330 nM | CC50 (CHO): 46000 nM | half-life [3]: 4.9 h | Tmax [4]: 3.5 h | AUCt [5]: 3.57 µM·h | half-life [6]: 6.9 h | Vd [7]: 51 L/kg | Cmax [8]: 100 nM | clearance [9]: 71.8 mL/min/kg | Ratio [10]: 0.3 | IC50 (Plasmodium falciparum [11]): 130 nM | AUCt [12]: 0.967 µM·h | bioavailability [13]: 73% | Cmax [14]: 400 nM
